Test results as given in ChEMBL document CHEMBL5724801, “EUbOPEN Chemogenomics Library - Multiplex” (2024).
“And” between values parts separate entries of the source, which are not always exact repeats. Equal values may be shown once.

Test system: HEK-293T
Experiment: Multiplex assay against HEK293T
Type: toxicity, cell-based
Conditions: human
In short: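 Imaging took place on a CQ1 microscope at 37°C and 5% CO2 once compound had been added to live cells stained at seeding with Hoechst33342, BioTracker Green Microtubule Cytoskeleton Dye, MitoTracker Red and Annexin V Alexa Fluor 680. CellPathfinder machine-learning gating classed cells as Hoechst high-intensity objects or normal cells, classed normal cells as having healthy, pyknosed or fragmented nuclei, and classed pyknosed cells as mitotic or apoptotic. Tubulin, mitochondrial-mass and membrane-permeability phenotypes are per cents of the healthy-nucleus cells.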

[1] = 12 h, 1 µM, compound concentration 1 uM
[2] = 12 h, 10 µM, compound concentration 10 uM
[3] = 24 h, 1 µM, compound concentration 1 uM
[4] = 24 h, 10 µM, compound concentration 10 uM
[5] = 48 h, 1 µM, compound concentration 1 uM
[6] = 48 h, 10 µM, compound concentration 10 uM

Structure (SMILES): CC(/C=C1\SC(=S)N(CCCC(=O)Nc2ccc(C(=O)O)c(O)c2)C1=O)=C\c1ccccc1
- Population Apoptotic (%) [1]: 34% and 50%
- Population Fragmented Nuclei (%) [1]: 6%
- Population Healthy Nuclei (%) [1]: 81% and 84%
- Population Hoechst High Intensity Objects (%) [1]: 6%
- Population Membrane Permeable-Phenotype (%) [1]: 0%
- Population Mitochondria Different-Phenotype (%) [1]: 41% and 62%
- Population Mitotic Cells (%) [1]: 65% and 50%
- Population Normal (%) [1]: 93%
- Population Pyknosed Nuclei (%) [1]: 11% and 8%
- Population Tubulin-Different-Phenotype (%) [1]: 31% and 20%
- Total Cell Count [1]: 422 and 389
- Population Apoptotic (%) [2]: 43% and 51%
- Population Fragmented Nuclei (%) [2]: 5%
- Population Healthy Nuclei (%) [2]: 76% and 79%
- Population Hoechst High Intensity Objects (%) [2]: 7%
- Population Membrane Permeable-Phenotype (%) [2]: 0%
- Population Mitochondria Different-Phenotype (%) [2]: 45% and 49%
- Population Mitotic Cells (%) [2]: 56% and 48%
- Population Normal (%) [2]: 92%
- Population Pyknosed Nuclei (%) [2]: 18% and 15%
- Population Tubulin-Different-Phenotype (%) [2]: 35% and 26%
- Total Cell Count [2]: 313 and 327
- Population Apoptotic (%) [3]: 27% and 31%
- Population Fragmented Nuclei (%) [3]: 9% and 7%
- Population Healthy Nuclei (%) [3]: 79% and 83%
- Population Hoechst High Intensity Objects (%) [3]: 4% and 7%
- Population Membrane Permeable-Phenotype (%) [3]: 0%
- Population Mitochondria Different-Phenotype (%) [3]: 28% and 52%
- Population Mitotic Cells (%) [3]: 72% and 68%
- Population Normal (%) [3]: 95% and 92%
- Population Pyknosed Nuclei (%) [3]: 10% and 8%
- Population Tubulin-Different-Phenotype (%) [3]: 26% and 21%
- Total Cell Count [3]: 604 and 491
- Population Apoptotic (%) [4]: 33% and 39%
- Population Fragmented Nuclei (%) [4]: 8%
- Population Healthy Nuclei (%) [4]: 75% and 79%
- Population Hoechst High Intensity Objects (%) [4]: 5% and 6%
- Population Membrane Permeable-Phenotype (%) [4]: 0%
- Population Mitochondria Different-Phenotype (%) [4]: 34% and 40%
- Population Mitotic Cells (%) [4]: 66% and 60%
- Population Normal (%) [4]: 94% and 93%
- Population Pyknosed Nuclei (%) [4]: 16% and 12%
- Population Tubulin-Different-Phenotype (%) [4]: 31% and 20%
- Total Cell Count [4]: 369 and 422
- Population Apoptotic (%) [5]: 23% and 19%
- Population Fragmented Nuclei (%) [5]: 13% and 14%
- Population Healthy Nuclei (%) [5]: 79%
- Population Hoechst High Intensity Objects (%) [5]: 2% and 5%
- Population Membrane Permeable-Phenotype (%) [5]: 1% and 0%
- Population Mitochondria Different-Phenotype (%) [5]: 16% and 26%
- Population Mitotic Cells (%) [5]: 76% and 80%
- Population Normal (%) [5]: 97% and 94%
- Population Pyknosed Nuclei (%) [5]: 7% and 6%
- Population Tubulin-Different-Phenotype (%) [5]: 14% and 13%
- Total Cell Count [5]: 998 and 673
- Population Apoptotic (%) [6]: 24% and 39%
- Population Fragmented Nuclei (%) [6]: 9% and 11%
- Population Healthy Nuclei (%) [6]: 79% and 82%
- Population Hoechst High Intensity Objects (%) [6]: 3% and 5%
- Population Membrane Permeable-Phenotype (%) [6]: 2%
- Population Mitochondria Different-Phenotype (%) [6]: 25% and 23%
- Population Mitotic Cells (%) [6]: 75% and 60%
- Population Normal (%) [6]: 96% and 94%
- Population Pyknosed Nuclei (%) [6]: 10% and 6%
- Population Tubulin-Different-Phenotype (%) [6]: 22% and 24%
- Total Cell Count [6]: 479 and 555
